{"source": "ChEMBL document CHEMBL5143611", "about": "“Antillatoxin-Stimulated Neurite Outgrowth Involves the Brain-Derived Neurotrophic Factor (BDNF) - Tropomyosin Related Kinase B (TrkB) Signaling Pathway” (J Nat Prod, 2022)", "key": {"[1]": {"assay": "Induction of aspartate release in Swiss Webster mouse immature cerebrocortical neuron assessed as increase in aspartate concentration at 100 nM incubated for 2 hrs by HPLC based fluorescence method", "format": "functional, Cerebral cortex neuron", "method_in_brief": "(§1)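 Cortical neurons at 5 DIV in 96-well plates. Medium saved and cells washed in Locke's buffer, pH 7.4. Exposure in that buffer for 2 h at 22 °C, then three washes and return to the saved medium for 22 h at 37 °C. Medium then collected, derivatized with o-phthaldialdehyde and analysed by HPLC with fluorescence detection.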"}, "[2]": {"assay": "Induction of aspartate release in Swiss Webster mouse immature cerebrocortical neuron assessed as increase in aspartate concentration at 30 nM incubated for 2 hrs by HPLC based fluorescence method", "format": "functional, Cerebral cortex neuron", "method_in_brief": "as §1"}, "[3]": {"assay": "Induction of glutamate release in Swiss Webster mouse immature cerebrocortical neuron assessed as increase in glutamate release at 30 nM incubated for 2 hrs by HPLC based fluorescence method", "format": "functional, Cerebral cortex neuron", "method_in_brief": "as §1"}, "[4]": {"assay": "(§2) Induction of BDNF release in Swiss Webster mouse immature cerebrocortical neuron assessed as increase in BDNF release incubated for 4 days by sandwich ELISA method", "format": "functional, cell-based", "conditions": "Cerebral cortex neuron, 96 h", "method_in_brief": "(§3)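 In situ sandwich ELISA. Plates coated overnight at 4 °C with anti-BDNF capture antibody, then blocked. Immature cortical neurons plated directly in the wells with BDNF standards and treated from 3 h after plating; 50 mM KCl served as comparator. After 4 days cells were washed off with TBST, and bound BDNF was detected with a polyclonal antibody for 2 h at RT.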"}, "[5]": {"tested_on": "Cerebral cortex neuron", "assay": "as §2", "format": "functional, cell-based", "conditions": "time 4.0 day, DDE = dose-dependent effect", "method_in_brief": "as §3"}, "[6]": {"tested_on": "Cerebral cortex neuron", "assay": "Induction of BDNF release in Swiss Webster mouse immature cerebrocortical neuron assessed as increase in BDNF release at 100 to 3000 nM incubated for 4 days by sandwich ELISA method", "format": "functional, cell-based", "conditions": "dose 100-3000 nM, time 4.0 day", "method_in_brief": "as §3"}, "[7]": {"tested_on": "Cerebral cortex neuron", "assay": "Induction of BDNF release in Swiss Webster mouse immature cerebrocortical neuron assessed as increase in BDNF synthesis at 30 nM incubated for 30 mins by western blot analysis", "format": "functional, cell-based", "method_in_brief": "(§4)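 DIV-1 cortical neurons in six-well plates exposed to 30 nM for 30 min at 37 °C. Where antagonists were used, 15 min preincubation. Exposure stopped on ice, cells washed in cold PBS and lysed 30 min at 4 °C. Protein measured by Bradford. Equal protein run on 10% SDS-PAGE, blotted to PVDF, probed with specific antibodies, ECL detection.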"}, "[8]": {"tested_on": "Cerebral cortex neuron", "assay": "Induction of glutamate release in Swiss Webster mouse immature cerebrocortical neuron assessed as increase in glutamate release at 30 to 100 nM incubated for 2 hrs by HPLC based fluorescence method", "format": "functional, cell-based", "conditions": "dose 30-100 nM", "method_in_brief": "as §1"}, "[9]": {"assay": "Induction of glutamate release in Swiss Webster mouse immature cerebrocortical neuron assessed as increase in glutamate release at 100 nM incubated for 2 hrs by HPLC based fluorescence method", "format": "functional, Cerebral cortex neuron", "method_in_brief": "as §1"}, "[10]": {"biological_target": "BDNF/NT-3 growth factors receptor (Homo sapiens) (UniProt Q16620)", "sequence (Q16620 32-822 limits assumed)": "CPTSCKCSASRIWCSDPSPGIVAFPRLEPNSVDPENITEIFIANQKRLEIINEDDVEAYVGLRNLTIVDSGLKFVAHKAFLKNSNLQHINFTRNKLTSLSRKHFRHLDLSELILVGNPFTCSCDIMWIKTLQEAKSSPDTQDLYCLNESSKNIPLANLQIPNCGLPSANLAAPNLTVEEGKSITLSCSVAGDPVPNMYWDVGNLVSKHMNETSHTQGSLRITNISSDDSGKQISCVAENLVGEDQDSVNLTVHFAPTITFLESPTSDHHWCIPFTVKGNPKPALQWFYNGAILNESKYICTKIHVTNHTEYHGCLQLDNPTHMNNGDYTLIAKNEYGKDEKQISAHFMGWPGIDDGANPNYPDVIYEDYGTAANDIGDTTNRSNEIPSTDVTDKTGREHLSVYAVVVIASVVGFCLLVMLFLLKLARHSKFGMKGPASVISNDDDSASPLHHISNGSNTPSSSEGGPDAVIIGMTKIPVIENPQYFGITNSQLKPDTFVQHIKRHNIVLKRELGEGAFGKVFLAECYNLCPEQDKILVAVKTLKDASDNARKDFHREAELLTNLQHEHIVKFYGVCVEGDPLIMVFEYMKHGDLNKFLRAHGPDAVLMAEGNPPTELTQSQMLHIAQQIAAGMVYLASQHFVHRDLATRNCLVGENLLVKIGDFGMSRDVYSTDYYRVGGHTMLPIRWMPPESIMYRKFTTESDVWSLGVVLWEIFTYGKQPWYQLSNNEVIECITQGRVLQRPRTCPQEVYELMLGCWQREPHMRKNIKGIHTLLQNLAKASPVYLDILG", "assay": "Activation of full length isoform of TrkB receptor (unknown origin) expressed in mouse cerebrocortical neuron assessed as increase in neurite length at 30 nM incubated for 24 hrs by DiI dye based microscopic analysis", "format": "cell-based", "conditions": "filed as activator", "method_in_brief": "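E16 mouse cortical neurons plated at 0.5 × 10^6/well and lipofected 2 h after plating with 0.5 µg gene-of-interest plasmid or empty vector plus 0.25 µg GFP plasmid. 30 nM or vehicle added 3 h after transfection. Neurons imaged at DIV-2.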"}, "[11]": {"biological_target": "BDNF/NT-3 growth factors receptor (Mus musculus) (UniProt P15209)", "sequence (P15209 whole entry)": "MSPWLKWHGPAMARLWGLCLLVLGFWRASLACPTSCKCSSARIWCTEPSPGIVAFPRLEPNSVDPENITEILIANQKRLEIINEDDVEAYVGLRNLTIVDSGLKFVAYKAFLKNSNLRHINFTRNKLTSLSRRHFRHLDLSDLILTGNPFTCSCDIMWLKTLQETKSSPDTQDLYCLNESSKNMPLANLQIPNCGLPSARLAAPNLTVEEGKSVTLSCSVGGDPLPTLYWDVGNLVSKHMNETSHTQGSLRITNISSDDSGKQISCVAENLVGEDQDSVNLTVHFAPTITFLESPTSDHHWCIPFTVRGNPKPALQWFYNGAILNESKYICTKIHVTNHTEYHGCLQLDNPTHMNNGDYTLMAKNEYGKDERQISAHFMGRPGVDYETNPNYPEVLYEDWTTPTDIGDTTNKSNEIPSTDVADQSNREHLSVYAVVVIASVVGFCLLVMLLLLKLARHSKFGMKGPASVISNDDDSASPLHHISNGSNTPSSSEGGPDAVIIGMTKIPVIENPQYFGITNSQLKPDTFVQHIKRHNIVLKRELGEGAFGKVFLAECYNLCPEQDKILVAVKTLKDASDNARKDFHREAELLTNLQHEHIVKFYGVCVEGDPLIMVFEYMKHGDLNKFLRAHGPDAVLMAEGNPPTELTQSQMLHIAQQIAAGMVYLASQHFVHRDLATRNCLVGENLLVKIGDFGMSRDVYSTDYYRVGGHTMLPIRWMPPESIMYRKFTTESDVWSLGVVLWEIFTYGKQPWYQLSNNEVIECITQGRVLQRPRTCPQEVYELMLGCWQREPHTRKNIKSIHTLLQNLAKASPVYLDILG", "assay": "Activation of TrkB receptor in Swiss Webster mouse immature cerebrocortical neuron assessed as phosphorylation of TrkB at Tyr516 residue at 30 nM incubated for 30 mins by western blot analysis", "format": "cell-based", "conditions": "filed as activator", "method_in_brief": "as §4"}, "[12]": {"biological_target": "RAC-alpha serine/threonine-protein kinase (Mus musculus) (UniProt P31750)", "sequence (P31750 whole entry)": "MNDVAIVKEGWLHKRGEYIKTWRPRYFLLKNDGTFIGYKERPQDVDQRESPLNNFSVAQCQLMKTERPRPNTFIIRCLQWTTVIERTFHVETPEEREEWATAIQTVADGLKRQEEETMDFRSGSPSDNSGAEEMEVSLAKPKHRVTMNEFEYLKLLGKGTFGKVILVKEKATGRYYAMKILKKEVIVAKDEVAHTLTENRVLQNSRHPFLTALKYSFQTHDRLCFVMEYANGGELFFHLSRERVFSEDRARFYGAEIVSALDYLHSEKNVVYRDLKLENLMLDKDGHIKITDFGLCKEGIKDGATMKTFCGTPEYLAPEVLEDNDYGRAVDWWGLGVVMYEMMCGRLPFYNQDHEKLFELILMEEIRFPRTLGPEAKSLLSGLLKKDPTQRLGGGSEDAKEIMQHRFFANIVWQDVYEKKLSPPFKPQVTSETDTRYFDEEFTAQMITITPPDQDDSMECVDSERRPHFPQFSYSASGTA", "assay": "Activation of Akt signalling pathway in Swiss Webster mouse immature cerebrocortical neuron assessed as increase in AKT phosphorylation of Ser473 by measuring fold change at […] incubated for 24 hrs by western blot analysis", "format": "cell-based", "conditions": "filed as activator, dose lower 10.0 µM"}, "[13]": {"biological_target": "Serine/threonine-protein kinase mTOR (Mus musculus) (UniProt Q9JLN9)", "assay": "Activation of mTOR signalling pathway in Swiss Webster mouse immature cerebrocortical neuron assessed as increase in mTOR phosphorylation at Ser2448 at […] incubated for 3 hrs by western blot analysis", "format": "cell-based", "conditions": "filed as activator"}}, "note": "Activity calls are given as the source filed them. The rule behind the calls is not given here.", "data": [{"compound": "C=C1CC(=O)N[C@@H](C)C(=O)N(C)[C@@H](C(C)C)C(=O)NCC(=O)O[C@@H](/C(C)=C/C(C)=C/C(C)(C)C)[C@@H]1C", "note": "[ANTILLATOXIN]", "values": [{"measurement": "Activity", "setting": "[1]", "result": 1.73, "unit": "µM"}, {"measurement": "Activity", "setting": "[2]", "result": 1.81, "unit": "µM"}, {"measurement": "Activity", "setting": "[3]", "result": 2.32, "unit": "µM"}, {"measurement": "EC50", "setting": "[4]", "result": 450, "unit": "nM"}, {"measurement": "Activity", "setting": "[5]", "result": "Dde"}, {"measurement": "Activity", "setting": "[6]", "result": "Active"}, {"measurement": "Activity", "setting": "[7]", "result": "Active"}, {"measurement": "Activity", "setting": "[8]", "result": "Active"}, {"measurement": "Activity", "setting": "[9]", "result": 2.07, "unit": "µM"}, {"measurement": "Activity", "setting": "[10]", "result": "Active"}, {"measurement": "Activity", "setting": "[11]", "result": "Active"}, {"measurement": "fold change (FC)", "setting": "[12]", "result": 3}, {"measurement": "fold change (FC)", "setting": "[13]", "result": 2}]}]}
